For 1 compound, Kd results are on record in article PMC2780000 (Biochemistry, 2009).

Residue numbers refer to the chain shown, from its start.

Holding throughout (assay): aerobic spectrophotometric titration of flavin absorbance
What all share (format): binding

Experiment [1] addresses T1, Class 2 dihydroorotate dehydrogenase (DHOD) from E. coli (Escherichia coli, UniProt P0A7E1, F115L/T178V).
T1 sequence (P0A7E1 1-336 F115L/T178V): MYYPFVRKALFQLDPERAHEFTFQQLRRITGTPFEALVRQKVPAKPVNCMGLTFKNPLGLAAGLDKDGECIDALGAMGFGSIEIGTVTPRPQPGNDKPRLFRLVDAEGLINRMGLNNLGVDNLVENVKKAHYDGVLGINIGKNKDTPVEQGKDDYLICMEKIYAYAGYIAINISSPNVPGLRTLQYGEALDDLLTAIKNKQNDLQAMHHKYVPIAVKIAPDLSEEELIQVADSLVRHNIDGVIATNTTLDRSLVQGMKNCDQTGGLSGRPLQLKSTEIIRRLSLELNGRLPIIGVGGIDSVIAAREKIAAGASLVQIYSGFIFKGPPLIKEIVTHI
In outline:
(§1)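 Enzymes (wild-type and mutants) expressed from the pAG-1 plasmid in E. coli SØ6645, purified, stored at −80 °C in 50% glycerol, and desalted into buffer before use. The oxidized enzyme in 0.1 M Tris-HCl, pH 8.5, 25 °C, was titrated aerobically with orotate in the same buffer. The flavin absorbance change (456→475 nm red-shift) vs orotate was fit to a binding equation using total enzyme and total ligand to give Kd.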

Experiment [2] deals with T2, Class 2 dihydroorotate dehydrogenase (DHOD) from E. coli (Escherichia coli, UniProt P0A7E1, F115W).
T2 sequence (P0A7E1 1-336 F115W): T1 sequence (P0A7E1 1-336 F115L/T178V) with L115W, V178T
In outline:
as §1

Experiment [3] addresses T3, Class 2 dihydroorotate dehydrogenase (DHOD) from E. coli (Escherichia coli, UniProt P0A7E1, F115L).
T3 sequence (P0A7E1 1-336 F115L): T1 sequence (P0A7E1 1-336 F115L/T178V) with V178T
The gist of the method:
as §1

In experiment [4] the target is T4, Class 2 dihydroorotate dehydrogenase (DHOD) from E. coli (Escherichia coli, UniProt P0A7E1, T178S).
T4 sequence (P0A7E1 1-336 T178S): T1 sequence (P0A7E1 1-336 F115L/T178V) with L115F, V178S
The gist of the method:
as §1

Experiment [5] addresses T5, Class 2 dihydroorotate dehydrogenase (DHOD) from E. coli (Escherichia coli, UniProt P0A7E1, T178A).
T5 sequence (P0A7E1 1-336 T178A): T1 sequence (P0A7E1 1-336 F115L/T178V) with L115F, V178A
The gist of the method:
as §1

Experiment [6] deals with T6, Class 2 dihydroorotate dehydrogenase (DHOD) from E. coli (Escherichia coli, UniProt P0A7E1, S175A).
T6 sequence (P0A7E1 1-336 S175A): T1 sequence (P0A7E1 1-336 F115L/T178V) with L115F, S175A, V178T
In outline:
as §1

Experiment [7] addresses T7, Class 2 dihydroorotate dehydrogenase (DHOD) from E. coli (Escherichia coli, UniProt P0A7E1, F115A).
T7 sequence (P0A7E1 1-336 F115A): T1 sequence (P0A7E1 1-336 F115L/T178V) with L115A, V178T
The gist of the method:
as §1

Experiment [8] concerns the target T8, Class 2 dihydroorotate dehydrogenase (DHOD) from E. coli (Escherichia coli, UniProt P0A7E1, T178V).
T8 sequence (P0A7E1 1-336 T178V): T1 sequence (P0A7E1 1-336 F115L/T178V) with L115F
In outline: as §1

One may read the Kd as the equilibrium constant for the complex coming apart. As for `O=C(O)c1cc(=O)[nH]c(=O)[nH]1` [orotate], the Kd worked out at 4.6 ± 0.3 µM in experiment [1]; 8.1 ± 0.4 µM in experiment [2]; 3.7 ± 0.3 µM in experiment [3]; 1.1 ± 0.4 µM in experiment [4]; 6.1 ± 0.8 µM in experiment [5]; 9.9 ± 0.9 µM in experiment [6]. Further, the equilibrium dissociation constant (Kd) is 3.8 ± 0.5 µM in experiment [7] and 0.56 ± 0.04 µM in experiment [8].
